Converted amounts (≈) assume the structure as drawn. The source made the active and inactive calls. No cut-off for these calls is given here.
Key:
[1] = system: Bacillus subtilis; assay: Antibacterial activity against Bacillus subtilis ATCC 6633 at 400 ug/disc after 18 hrs by disc diffusion assay; assay type: functional; details: ATCC 6633, 18 h, read-out: IZ
Method in brief: (§1)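 Disc diffusion on Mueller–Hinton II agar per CLSI guidelines. Compound in ethanol applied to 9 mm filter paper discs at 400 µg per disc, then dried and placed on the agar surface. Growth inhibition zone diameter read after 18 h at 35 °C.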

[2] = system: Staphylococcus aureus; assay: Antibacterial activity against Staphylococcus aureus ATCC 25923 at 400 ug/disc after 18 hrs by disc diffusion assay; assay type: functional; details: ATCC 25923, 18 h, read-out: IZ; method in brief: as §1
[3] = system: Staphylococcus epidermidis; assay: Antibacterial activity against Staphylococcus epidermidis ATCC 12228 after 18 hrs by serial agar dilution method; assay type: functional; details: ATCC 12228, 18 h
Method in brief: (§2)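 MIC by twofold serial agar dilution in Mueller–Hinton II agar per CLSI, run only for compounds that gave an inhibition zone in disc assay. Compounds dissolved in DMSO, tested at 3.125–400 µg/ml in agar. Final inoculum 10^4 CFU/ml. […] DMSO control included.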

[4] = system: Escherichia coli; assay: Antibacterial activity against Escherichia coli ATCC 25922 at 400 ug/disc after 18 hrs by disc diffusion assay; assay type: functional, organism-based; method in brief: as §1
[5] = system: Staphylococcus aureus; assay: Antibacterial activity against Staphylococcus aureus ATCC 6538 after 18 hrs by serial agar dilution method; assay type: functional; details: ATCC 6538, 18 h; method in brief: as §2
[6] = system: Micrococcus luteus; assay: Antibacterial activity against Micrococcus luteus ATCC 10240 at 400 ug/disc after 18 hrs by disc diffusion assay; assay type: functional; details: ATCC 10240, 18 h, read-out: IZ; method in brief: as §1
[7] = system: Staphylococcus aureus; assay: Antibacterial activity against Staphylococcus aureus NCTC 4163 at 400 ug/disc after 18 hrs by disc diffusion assay; assay type: functional; details: NCTC 4163, 18 h, read-out: IZ; method in brief: as §1
[8] = system: Staphylococcus aureus; assay: Antibacterial activity against Staphylococcus aureus ATCC 25923 after 18 hrs by serial agar dilution method; assay type: functional; details: ATCC 25923, 18 h; method in brief: as §2
[9] = system: Staphylococcus aureus; assay: Antibacterial activity against Staphylococcus aureus ATCC 29213 after 18 hrs by serial agar dilution method; assay type: functional; details: ATCC 29213, 18 h; method in brief: as §2
[10] = system: Candida parapsilosis; assay: Antifungal activity against Candida parapsilosis ATCC 22019 at 400 ug/disc after 24 hrs by disc diffusion assay; assay type: functional
Method in brief: (§3)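 Disc diffusion on RPMI agar with 2% glucose per CLSI guidelines. Discs 9 mm filter paper, loaded from ethanol solution with 400 µg compound, dried before placing on the agar. Inhibition zone diameter read after incubation at 35 °C. Fluconazole control at 25 µg per disc.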

[11] = system: Proteus vulgaris; assay: Antibacterial activity against Proteus vulgaris NCTC 4635 at 400 ug/disc after 18 hrs by disc diffusion assay; assay type: functional, organism-based; method in brief: as §1
[12] = system: Staphylococcus aureus; assay: Antibacterial activity against Staphylococcus aureus NCTC 4163 after 18 hrs by serial agar dilution method; assay type: functional; details: NCTC 4163, 18 h; method in brief: as §2
[13] = system: Bordetella bronchiseptica; assay: Antibacterial activity against Bordetella bronchiseptica ATCC 4617 at 400 ug/disc after 18 hrs by disc diffusion assay; assay type: functional, organism-based; method in brief: as §1
[14] = system: Bacillus subtilis; assay: Antibacterial activity against Bacillus subtilis ATCC 6633 after 18 hrs by serial agar dilution method; assay type: functional; details: ATCC 6633, 18 h; method in brief: as §2
[15] = system: Escherichia coli; assay: Antibacterial activity against Escherichia coli NCTC 8196 at 400 ug/disc after 18 hrs by disc diffusion assay; assay type: functional, organism-based; method in brief: as §1
[16] = system: Pseudomonas aeruginosa; assay: Antibacterial activity against Pseudomonas aeruginosa NCTC 6749 at 400 ug/disc after 18 hrs by disc diffusion assay; assay type: functional, organism-based; method in brief: as §1
[17] = system: Micrococcus luteus; assay: Antibacterial activity against Micrococcus luteus ATCC 9341 at 400 ug/disc after 18 hrs by disc diffusion assay; assay type: functional; details: for zone of inhibition at 400 µg/disc: ATCC 9341, 18 h, read-out: IZ; method in brief: as §1
[18] = system: Enterococcus hirae; assay: Antibacterial activity against Enterococcus hirae ATCC 10541 at 400 ug/disc after 18 hrs by disc diffusion assay; assay type: functional; method in brief: as §1
[19] = system: Pseudomonas aeruginosa; assay: Antibacterial activity against Pseudomonas aeruginosa ATCC 15442 at 400 ug/disc after 18 hrs by disc diffusion assay; assay type: functional, organism-based; method in brief: as §1
[20] = system: Bacillus cereus; assay: Antibacterial activity against Bacillus cereus ATCC 11778 at 400 ug/disc after 18 hrs by disc diffusion assay; assay type: functional; details: ATCC 11778, 18 h, read-out: IZ; method in brief: as §1
[21] = system: Pseudomonas aeruginosa; assay: Antibacterial activity against Pseudomonas aeruginosa ATCC 27853 at 400 ug/disc after 18 hrs by disc diffusion assay; assay type: functional, organism-based; method in brief: as §1
[22] = system: Candida albicans; assay: Antifungal activity against Candida albicans ATCC 10231 at 400 ug/disc after 24 hrs by disc diffusion assay; assay type: functional; method in brief: as §3
[23] = system: Micrococcus luteus; assay: Antibacterial activity against Micrococcus luteus ATCC 9341 after 18 hrs by serial agar dilution method; assay type: functional; details: ATCC 9341, 18 h; method in brief: as §2
[24] = system: Enterococcus hirae; assay: Antibacterial activity against Enterococcus hirae ATCC 10541 after 18 hrs by serial agar dilution method; assay type: functional; details: ATCC 10541, 18 h
Method in brief: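 Twofold serial agar dilution MIC in Mueller–Hinton II agar (CLSI), run only for compounds that gave an inhibition zone in disc assay. DMSO solutions tested at 3.125–400 µg/ml in agar. Final inoculum 10^5 CFU/ml. Read after 18 h at 35 °C. DMSO control included.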

[25] = system: Staphylococcus epidermidis; assay: Antibacterial activity against Staphylococcus epidermidis ATCC 12228 at 400 ug/disc after 18 hrs by disc diffusion assay; assay type: functional; details: for zone of inhibition at 400 µg/disc: ATCC 12228, 18 h, read-out: IZ; method in brief: as §1
[26] = system: Bacillus cereus; assay: Antibacterial activity against Bacillus cereus ATCC 11778 after 18 hrs by serial agar dilution method; assay type: functional; details: ATCC 11778, 18 h; method in brief: as §2
[27] = system: Escherichia coli; assay: Antibacterial activity against Escherichia coli ATCC 10538 at 400 ug/disc after 18 hrs by disc diffusion assay; assay type: functional, organism-based; method in brief: as §1
[28] = system: Staphylococcus aureus; assay: Antibacterial activity against Staphylococcus aureus ATCC 6538 at 400 ug/disc after 18 hrs by disc diffusion assay; assay type: functional; details: ATCC 6538, 18 h, read-out: IZ; method in brief: as §1
[29] = system: Candida albicans; assay: Antifungal activity against Candida albicans ATCC 90028 at 400 ug/disc after 24 hrs by disc diffusion assay; assay type: functional; method in brief: as §3
[30] = system: Micrococcus luteus; assay: Antibacterial activity against Micrococcus luteus ATCC 10240 after 18 hrs by serial agar dilution method; assay type: functional; details: ATCC 10240, 18 h; method in brief: as §2
[31] = system: Staphylococcus aureus; assay: Antibacterial activity against Staphylococcus aureus ATCC 29213 at 400 ug/disc after 18 hrs by disc diffusion assay; assay type: functional; details: ATCC 29213, 18 h, read-out: IZ; method in brief: as §1

Structure (SMILES)	zone of inhibition at 400 µg/disc [1] [mm]	zone of inhibition at 400 µg/disc [2] [mm]	MIC [3] [µg/mL]	Activity [4]	MIC [5] [µg/mL]	zone of inhibition at 400 µg/disc [6] [mm]	zone of inhibition at 400 µg/disc [7] [mm]	MIC [8] [µg/mL]	MIC [9] [µg/mL]	Activity [10]	Activity [11]	MIC [12] [µg/mL]	Activity [13]	MIC [14] [µg/mL]	Activity [15]	Activity [16]	Activity [18]	Activity [19]	zone of inhibition at 400 µg/disc [20] [mm]	Activity [21]	further results
C=CCOC(=O)[C@@H](C)[C@H](OC)[C@H](C)[C@H]1O[C@@]2(CC[C@@](C)([C@H]3CC[C@@](CC)([C@@H]4O[C@@H]([C@H]5O[C@@](O)(CO)[C@H](C)C[C@@H]5C)C[C@@H]4C)O3)O2)C[C@H](O)[C@H]1C	15	11	100 (≈ 141 µM)	inactive	100 (≈ 141 µM)	11	13	100 (≈ 141 µM)	100 (≈ 141 µM)	inactive	inactive	100 (≈ 141 µM)	inactive	12.5 (≈ 17.6 µM)	inactive	inactive	inactive	inactive	14	inactive	Activity [17]: inactive; Activity [22]: inactive; MIC [23]: 100 µg/mL (≈ 141 µM); MIC [24]: > 400 µg/mL; Activity [25]: inactive; MIC [26]: 12.5 µg/mL (≈ 17.6 µM); Activity [27]: inactive; zone of inhibition at 400 µg/disc [28]: 13 mm; Activity [29]: inactive; MIC [30]: 50 µg/mL (≈ 70.3 µM); zone of inhibition at 400 µg/disc [31]: 13 mm
CC[C@@]1([C@@H]2O[C@@H]([C@H]3O[C@@](O)(CO)[C@H](C)C[C@@H]3C)C[C@@H]2C)CC[C@H]([C@]2(C)CC[C@]3(C[C@H](O)[C@@H](C)[C@@H]([C@@H](C)[C@@H](OC)[C@H](C)C(=O)O)O3)O2)O1 [MONENSIN]	22	22	2 (≈ 2.98 µM)	inactive	2 (≈ 2.98 µM)	12	22	1 (≈ 1.49 µM)	1 (≈ 1.49 µM)	inactive	inactive	2 (≈ 2.98 µM)	inactive	1 (≈ 1.49 µM)	inactive	inactive	inactive	inactive	18	inactive	zone of inhibition at 400 µg/disc [17]: 12 mm; Activity [22]: inactive; MIC [23]: 4 µg/mL (≈ 5.96 µM); MIC [24]: 12.5 µg/mL (≈ 18.6 µM); zone of inhibition at 400 µg/disc [25]: 15 mm; MIC [26]: 2 µg/mL (≈ 2.98 µM); Activity [27]: inactive; zone of inhibition at 400 µg/disc [28]: 20 mm; Activity [29]: inactive; MIC [30]: 2 µg/mL (≈ 2.98 µM); zone of inhibition at 400 µg/disc [31]: 18 mm
CC[C@@]1([C@@H]2O[C@@H]([C@H]3O[C@@](O)(CO)[C@H](C)C[C@@H]3C)C[C@@H]2C)CC[C@H]([C@]2(C)CC[C@]3(C[C@H](O)[C@@H](C)[C@@H]([C@@H](C)[C@@H](OC)[C@H](C)C(=O)OCCOCCOCCOC)O3)O2)O1	20	19	100 (≈ 122 µM)	inactive	100 (≈ 122 µM)	13	19	50 (≈ 61.2 µM)	50 (≈ 61.2 µM)	inactive	inactive	100 (≈ 122 µM)	inactive	25 (≈ 30.6 µM)	inactive	inactive	inactive	inactive	19	inactive	zone of inhibition at 400 µg/disc [17]: 11 mm; Activity [22]: inactive; MIC [23]: 200 µg/mL (≈ 245 µM); MIC [24]: > 400 µg/mL; zone of inhibition at 400 µg/disc [25]: 13 mm; MIC [26]: 50 µg/mL (≈ 61.2 µM); Activity [27]: inactive; zone of inhibition at 400 µg/disc [28]: 17 mm; Activity [29]: inactive; MIC [30]: 50 µg/mL (≈ 61.2 µM); zone of inhibition at 400 µg/disc [31]: 17 mm
